# How the values were obtained:
# Escherichia coli [1] = assay: Antibacterial activity against Escherichia coli isolate 54 by broth microdilution method; format: functional
# In short: (§1)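 Tigecycline MICs by broth microdilution per CLSI guidelines, run in triplicate. Mueller-Hinton broth was prepared fresh less than 12 h before testing.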
# Escherichia coli [2] = assay: Antibacterial activity against Escherichia coli isolate 120 by broth microdilution method; format: functional; in short: as §1
# Escherichia coli [3] = assay: Antibacterial activity against extended-spectrum beta-lactamase producing Escherichia coli isolate 315 by broth microdilution method; format: functional; in short: as §1
# Escherichia coli [4] = assay: Antibacterial activity against extended-spectrum beta-lactamase producing Escherichia coli isolate 321 by broth microdilution method; format: functional; in short: as §1
# Escherichia coli [5] = assay: Antibacterial activity against extended-spectrum beta-lactamase producing Escherichia coli isolate 322 by broth microdilution method; format: functional; in short: as §1
# Klebsiella pneumoniae [6] = assay: Antibacterial activity against Klebsiella pneumoniae isolate 134 by broth microdilution method; format: functional; in short: as §1
# Klebsiella pneumoniae [7] = assay: Antibacterial activity against Klebsiella pneumoniae isolate 135 by broth microdilution method; format: functional; in short: as §1
# Klebsiella pneumoniae [8] = assay: Antibacterial activity against extended-spectrum beta-lactamase producing Klebsiella pneumoniae isolate 255 by broth microdilution method; format: functional; in short: as §1
# Klebsiella pneumoniae [9] = assay: Antibacterial activity against extended-spectrum beta-lactamase producing Klebsiella pneumoniae isolate 266 by broth microdilution method; format: functional; in short: as §1
# Klebsiella pneumoniae [10] = assay: Antibacterial activity against extended-spectrum beta-lactamase producing Klebsiella pneumoniae isolate 320 by broth microdilution method; format: functional; in short: as §1
# Klebsiella pneumoniae [11] = assay: Antibacterial activity against carbapenemase producing Klebsiella pneumoniae isolate 321 by broth microdilution method; format: functional; in short: as §1
# [12] = Ratio of fAUC to MIC in Escherichia coli isolate 54-infected ICR mouse at 80% maximal effective concentration; format: functional
# In short: (§2)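 EI50, EI80 and the static exposure were read from fitted curves. Free AUC came from earlier mouse PK using concentration-dependent protein binding set at Cmax. MICs were run in triplicate by CLSI broth microdilution in Mueller-Hinton broth prepared <12 h before testing, or by Etest.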
# [13] = Half life in ICR mouse at 50 mg/kg, sc; format: ADME, organism-based; set-up: dose 50 mg/kg, route subcutaneous; conditions: in vivo
# [14] = Ratio of fAUC to MIC in Escherichia coli isolate 120-infected ICR mouse at 80% maximal effective concentration; format: functional; in short: as §2
# [15] = Ratio of fAUC to MIC in extended-spectrum beta-lactamase producing Escherichia coli isolate 315-infected ICR mouse at 80% maximal effective concentration; format: functional; in short: as §2
# [16] = Ratio of fAUC to MIC in extended-spectrum beta-lactamase producing Escherichia coli isolate 321-infected ICR mouse at 80% maximal effective concentration; format: functional; in short: as §2
# [17] = Ratio of fAUC to MIC in extended-spectrum beta-lactamase producing Escherichia coli isolate 322-infected ICR mouse at 80% maximal effective concentration; format: functional; in short: as §2
# [18] = Ratio of fAUC to MIC in Klebsiella pneumoniae isolate 134-infected ICR mouse at 80% maximal effective concentration; format: functional; in short: as §2
# [19] = Ratio of fAUC to MIC in Klebsiella pneumoniae isolate 135-infected ICR mouse at 80% maximal effective concentration; format: functional; in short: as §2
# [20] = Ratio of fAUC to MIC in extended-spectrum beta-lactamase producing Klebsiella pneumoniae isolate 255-infected ICR mouse at 80% maximal effective concentration; format: functional; in short: as §2
# [21] = Ratio of fAUC to MIC in extended-spectrum beta-lactamase producing Klebsiella pneumoniae isolate 266-infected ICR mouse at 80% maximal effective concentration; format: functional; in short: as §2
# [22] = Ratio of fAUC to MIC in extended-spectrum beta-lactamase producing Klebsiella pneumoniae isolate 320-infected ICR mouse at 80% maximal effective concentration; format: functional; in short: as §2
# [23] = Ratio of fAUC to MIC in carbapenemase producing Klebsiella pneumoniae isolate 321-infected ICR mouse at 80% maximal effective concentration; format: functional; in short: as §2
# [24] = Ratio of fAUC to MIC in Escherichia coli isolate 54-infected ICR mouse at 50% maximal effective concentration; format: functional; in short: as §2
# [25] = Ratio of fAUC to MIC in Escherichia coli isolate 120-infected ICR mouse at 50% maximal effective concentration; format: functional; in short: as §2
# [26] = Ratio of fAUC to MIC in extended-spectrum beta-lactamase producing Escherichia coli isolate 315-infected ICR mouse at 50% maximal effective concentration; format: functional; in short: as §2
# [27] = Ratio of fAUC to MIC in extended-spectrum beta-lactamase producing Escherichia coli isolate 321-infected ICR mouse at 50% maximal effective concentration; format: functional; in short: as §2
# [28] = Ratio of fAUC to MIC in extended-spectrum beta-lactamase producing Escherichia coli isolate 322-infected ICR mouse at 50% maximal effective concentration; format: functional; in short: as §2
# [29] = Ratio of fAUC to MIC in Klebsiella pneumoniae isolate 134-infected ICR mouse at 50% maximal effective concentration; format: functional; in short: as §2
smiles,measurement,setting,value
CN(C)c1cc(NC(=O)CNC(C)(C)C)c(O)c2c1C[C@H]1C[C@H]3[C@H](N(C)C)C(O)=C(C(N)=O)C(=O)[C@@]3(O)C(O)=C1C2=O [TIGECYCLINE],MIC,Escherichia coli [1],0.25 µg/mL
same,MIC,Escherichia coli [2],0.125 µg/mL
same,MIC,Escherichia coli [3],0.5 µg/mL
same,MIC,Escherichia coli [4],0.25 µg/mL
same,MIC,Escherichia coli [5],0.25 µg/mL
same,MIC,Klebsiella pneumoniae [6],0.5 µg/mL
same,MIC,Klebsiella pneumoniae [7],0.5 µg/mL
same,MIC,Klebsiella pneumoniae [8],2 µg/mL
same,MIC,Klebsiella pneumoniae [9],0.5 µg/mL
same,MIC,Klebsiella pneumoniae [10],2 µg/mL
same,MIC,Klebsiella pneumoniae [11],0.5 µg/mL
same,fAUC/MIC,[12],7.7
same,half-life,[13],9.9 h
same,fAUC/MIC,[14],7.3
same,fAUC/MIC,[15],4.46
same,fAUC/MIC,[16],9.07
same,fAUC/MIC,[17],10.6
same,fAUC/MIC,[18],10
same,fAUC/MIC,[19],7.78
same,fAUC/MIC,[20],4.81
same,fAUC/MIC,[21],7.15
same,fAUC/MIC,[22],3.27
same,fAUC/MIC,[23],7.48
same,fAUC/MIC,[24],5.19
same,fAUC/MIC,[25],3.7
same,fAUC/MIC,[26],3.71
same,fAUC/MIC,[27],6.4
same,fAUC/MIC,[28],6.27
same,fAUC/MIC,[29],5.91
